# ChEMBL document CHEMBL4354800, “Amphiphilic nebramine-based hybrids Rescue legacy antibiotics from intrinsic resistance in multidrug-resistant Gram-negative bacilli” (Eur J Med Chem, 2019)
# How the values were obtained:
# Acinetobacter baumannii [1] = assay: Synergistic antibacterial activity against multidrug-resistant Acinetobacter baumannii ATCC 17978 assessed as fractional inhibitory concentration index in presence of minocycline incubated for 18 hrs by broth dilution method; format: functional
# Acinetobacter baumannii [2] = assay: Synergistic antibacterial activity against multidrug-resistant Acinetobacter baumannii AB110193 assessed as fractional inhibitory concentration index in presence of minocycline incubated for 18 hrs by broth dilution method; format: functional
# Escherichia coli [3] = assay: Synergistic antibacterial activity against Escherichia coli 107115 assessed as fractional inhibitory concentration index in presence of rifampicin incubated for 18 hrs by broth dilution method; format: functional
# Outline: (§1)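 Checkerboard titration of the adjuvant against the antibiotic, run under the CLSI microdilution conditions (MHB, 5 × 10^5 CFU/mL, 18 h, 37 °C). Each agent's FIC is its MIC in combination divided by its MIC alone; FICI is the sum of the two FICs. FICI ≤0.5 was read as synergy, >0.5–4.0 as no interaction, and >4.0 as antagonism.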
# Klebsiella pneumoniae [4] = assay: Synergistic antibacterial activity against Klebsiella pneumoniae 113250 assessed as fractional inhibitory concentration index in presence of minocycline incubated for 18 hrs by broth dilution method; format: functional; outline: as §1
# Escherichia coli [5] = assay: Potentiation of minocycline-induced antibacterial activity against Escherichia coli 94474 assessed as fold reduction in minocycline MIC at 4.1 uM incubated for 18 hrs by broth dilution method; format: functional
# Outline: (§2)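 Antibiotic MIC determined by CLSI broth microdilution (MHB, 5 × 10^5 CFU/mL, 18 h, 37 °C), once alone and once with a fixed concentration of the adjuvant. Potentiation is the ratio of the antibiotic MIC alone to its MIC in the presence of the adjuvant.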
# Klebsiella pneumoniae [6] = assay: Potentiation of rifampicin-induced antibacterial activity against Klebsiella pneumoniae 113250 assessed as fold reduction in rifampicin MIC at 4.1 uM incubated for 18 hrs by broth dilution method; format: functional; outline: as §2
# Pseudomonas aeruginosa [7] = assay: Antimicrobial activity against XDR Pseudomonas aeruginosa PA264 infected in Galleria mellonella larvae assessed as survival rate at 100 mg/kg administered 2 hrs post-inoculation measured after 18 hrs relative to control; format: functional
# Outline: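 G. mellonella larvae were injected with ~5 CFU of P. aeruginosa PA264 (10 µL of 5 × 10^2 CFU/mL in PBS) and held 2 h at 37 °C. A single 10 µL injection followed: monotherapy or rifampicin + compound (25+25, 50+50 or 75+75 mg/kg), with PBS as control. Larvae kept at 37 °C were scored every 6 h to 24 h; dead = no response to touch. n = 30 (two runs of 15); Kaplan-Meier.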
# Pseudomonas aeruginosa [8] = assay: Antimicrobial activity against XDR Pseudomonas aeruginosa isolate PA264 infected in Galleria mellonella larvae assessed as increase in survival rate co-administered with rifampicin at 2 hrs post-inoculation measured every 6 hrs for upto 24 hrs; format: functional, organism-based
# Outline: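 G. mellonella larvae each received an injection of about 5 CFU of PA264 (culture adjusted to 0.5 McFarland, then diluted in PBS to 5 × 10^2 CFU/mL) and were held 2 h at 37 °C. A single injection followed: rifampicin plus adjuvant at 25+25, 50+50 or 75+75 mg/kg, or PBS. Larvae were kept at 37 °C and scored every 6 h up to 24 h; no response to touch counted as dead. Total n=30 per group; Kaplan-Meier analysis.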
# Pseudomonas aeruginosa [9] = assay: Potentiation of rifampicin-induced antibacterial activity against wild type Pseudomonas aeruginosa PAO1 assessed as fold reduction in rifampicin MIC at 4.1 uM incubated for 18 hrs by broth microdilution method; format: functional
# Outline: (§3)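 CLSI broth microdilution. Overnight cultures were set to 0.5 McFarland in saline, diluted 1:50 in Mueller-Hinton broth to a final 5 × 10^5 CFU/mL, and incubated 18 h at 37 °C against 2-fold antibiotic dilutions. A fixed adjuvant level was present throughout. MIC = lowest concentration with no visible turbidity, confirmed at 590 nm. Potentiation = fold drop in antibiotic MIC versus antibiotic alone.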
# Pseudomonas aeruginosa [10] = assay: Potentiation of moxifloxacin-induced antibacterial activity against MDR/XDR Pseudomonas aeruginosa isolate 91433 devoid of GyrA T83I mutant assessed as fold reduction in moxifloxacin MIC at 7.5 uM incubated for 18 hrs by broth microdilution method; format: functional; outline: as §3
# Pseudomonas aeruginosa [11] = assay: Potentiation of minocycline-induced antibacterial activity against MDR/XDR Pseudomonas aeruginosa isolate PA260-97103 harboring GyrA T83I mutant assessed as fold reduction in minocycline MIC at 7.5 uM incubated for 18 hrs by broth microdilution method; format: functional
# Pseudomonas aeruginosa [12] = assay: Potentiation of minocycline-induced antibacterial activity against MDR/XDR Pseudomonas aeruginosa isolate PA259-96918 harboring GyrA T83I mutant assessed as fold reduction in minocycline MIC at 7.5 uM incubated for 18 hrs by broth microdilution method; format: functional
# Pseudomonas aeruginosa [13] = assay: Potentiation of rifampicin-induced antibacterial activity against MDR/XDR Pseudomonas aeruginosa isolate 101885 harboring GyrA T83I mutant assessed as fold reduction in rifampicin MIC at 7.5 uM incubated for 18 hrs by broth microdilution method; format: functional; outline: as §3
# Pseudomonas aeruginosa [14] = assay: Potentiation of rifampicin-induced antimicrobial activity against MDR/XDR Pseudomonas aeruginosa isolate 100036 harboring GyrA Thr83Ile mutant assessed as rifampicin MIC50 incubated for 18 hrs by broth microdilution method (reference value: 8 microg/ml); format: functional; conditions: isolate 100036, 18 h
# Pseudomonas aeruginosa [15] = assay: Potentiation of rifampicin-induced antimicrobial activity against MDR/XDR Pseudomonas aeruginosa isolate 101243 devoid of GyrA Thr83Ile mutant assessed as rifampicin MIC50 incubated for 18 hrs by broth microdilution method (reference value: 8 microg/ml); format: functional; conditions: isolate 101243, 18 h
# Acinetobacter baumannii [16] = assay: Antimicrobial activity against multidrug-resistant Acinetobacter baumannii AB030 incubated for 18 hrs by broth dilution method; format: functional; conditions: AB030, 18 h
# Outline: (§4)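 Broth microdilution per CLSI: overnight cultures set to 0.5 McFarland in saline, diluted 1:50 in Mueller-Hinton broth to a final 5 × 10^5 CFU/mL, added to 2-fold serial dilutions, incubated 18 h at 37 °C; MIC is the lowest concentration without visible turbidity, confirmed at 590 nm.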
# Acinetobacter baumannii [17] = assay: Antimicrobial activity against multidrug-resistant Acinetobacter baumannii AB031 incubated for 18 hrs by broth dilution method; format: functional; conditions: AB031, 18 h; outline: as §4
# Pseudomonas aeruginosa [18] = assay: Potentiation of rifampicin-induced antimicrobial activity against MDR/XDR Pseudomonas aeruginosa isolate 101243 devoid of GyrA Thr83Ile mutant assessed as rifampicin MIC80 incubated for 18 hrs by broth microdilution method (reference value: 16 microg/ml); format: functional; conditions: isolate 101243, 18 h
# Pseudomonas aeruginosa [19] = assay: Potentiation of ciprofloxacin-induced antibacterial activity against MDR/XDR Pseudomonas aeruginosa isolate 91433 devoid of GyrA T83I mutant assessed as fold reduction in ciprofloxacin MIC at 9 uM incubated for 18 hrs by broth microdilution method; format: functional
# Pseudomonas aeruginosa [20] = assay: Potentiation of minocycline-induced antibacterial activity against wild type Pseudomonas aeruginosa PAO1 assessed as fold reduction in minocycline MIC at 9 uM incubated for 18 hrs by broth microdilution method; format: functional; outline: as §3
# Pseudomonas aeruginosa [21] = assay: Potentiation of minocycline-induced antibacterial activity against MDR/XDR Pseudomonas aeruginosa isolate 101885 harboring GyrA T83I mutant assessed as fold reduction in minocycline MIC at 9 uM incubated for 18 hrs by broth microdilution method; format: functional
smiles,measurement,setting,value
Cl.Cl.Cl.Cl.Cl.NC[C@H]1O[C@H](O[C@H]2[C@H](OCCCCCCCCCCCCN3CCN(c4cc5c(cc4F)c(=O)c(C(=O)O)cn5C4CC4)CC3)[C@@H](O)[C@H](N)C[C@@H]2N)[C@H](N)C[C@@H]1O,fractional inhibitory concentration index (FICI),Acinetobacter baumannii [1],0.52
same,fractional inhibitory concentration index (FICI),Acinetobacter baumannii [2],>1
same,fractional inhibitory concentration index (FICI),Escherichia coli [3],0.015 - 0.02
same,fractional inhibitory concentration index (FICI),Klebsiella pneumoniae [4],0.504
same,fold change (FC),Escherichia coli [5],16
same,fold change (FC),Klebsiella pneumoniae [6],128
same,survival at 100 mg/kg,Pseudomonas aeruginosa [7],0%
same,Activity,Pseudomonas aeruginosa [8],Dose-dependent effect
same,fold change (FC),Pseudomonas aeruginosa [9],>=256
COc1c(N2C[C@@H]3CCCN(CCCCCCCCCCCCO[C@@H]4[C@@H](O)[C@H](N)C[C@H](N)[C@H]4O[C@H]4O[C@H](CN)[C@@H](O)C[C@H]4N)[C@@H]3C2)c(F)cc2c(=O)c(C(=O)O)cn(C3CC3)c12.Cl.Cl.Cl.Cl.Cl,fold change (FC),Pseudomonas aeruginosa [10],16
same,fold change (FC),Pseudomonas aeruginosa [11],32
same,fold change (FC),Pseudomonas aeruginosa [12],32
same,fold change (FC),Pseudomonas aeruginosa [13],128
same,MIC50,Pseudomonas aeruginosa [14],0.06 µg/mL
same,MIC50,Pseudomonas aeruginosa [15],0.06 µg/mL
same,MIC,Acinetobacter baumannii [16],> 16 µg/mL
same,MIC,Acinetobacter baumannii [17],128 µg/mL
same,MIC80,Pseudomonas aeruginosa [18],0.13 µg/mL
Cl.Cl.Cl.Cl.Cl.Cl.NC[C@H]1O[C@H](O[C@H]2[C@H](OCCCCCCCCCCN3CCN(Cc4cccc5ccccc45)CC3)[C@@H](O)[C@H](N)C[C@@H]2N)[C@H](N)C[C@@H]1O,fold change (FC),Pseudomonas aeruginosa [19],8
same,fold change (FC),Pseudomonas aeruginosa [20],16
same,fold change (FC),Pseudomonas aeruginosa [21],64
